Bioassay records deposited in PubChem BioAssay by several laboratories.
PLCg1 inh: PLC-gamma1 enzyme inhibitors, primary screen, biochemical, fluorescence, purified enzyme; hit rate 0.84% among 370,000; AID 720700, 2013; fluorogenic substrate; inhibition, % at 12.2 µM; in the data active means inhibition above about 9.5%
proCasp7 act: procaspase-7 activators, primary screen, counter-screen for procaspase-3 activator project, biochemical, absorbance, HTS, human | recombinant procaspase-7, Ac-DEVD-pNA absorbance 405 nm; D23A/D198A/D206A triple mutant, cannot self-cleave; scale: DMSO 0, 5 µM enzyme 100 | activation, % at 8.5 µM | Caspase-7 (Homo sapiens), P55210 | hit rate 0.093% among 330,000;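 active means percent activation above the screen-wide mean plus 3 SD, cut at about 25% in these data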
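Test system: Procaspase-7 triple mutant (PC-7 D3A). Also added: Ac-DEVD-pNA substrate, 400 µM as added. Schedule: 1 h enzyme–compound preincubation and 2 h substrate reaction, both 25 °C. Signal: p-Nitroaniline absorbance at 405 nm, read at 0 and 120 min. Control set: low DMSO alone, high DMSO plus 5 µM PC-7.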
proCasp3 act: activators of human procaspase-3 D3A mutant, primary screen, biochemical, absorbance, PC-3 D3A mutant, single concentration | Caspase-3 (Homo sapiens), P42574 | recombinant procaspase-3 D3A, Ac-DEVD-pNA absorbance 405 nm | activation, % at 8.5 µM | hit rate 0.11% among 330,000;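 active means activation above the mean of all tested compounds plus 3 SD, cut at about 21% in these data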;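 further: 0% = DMSO alone and 100% = DMSO wells spiked with extra 5 µM PC-3 D3A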
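Assay system – Procaspase-3 D3A mutant · Benchmarks – DMSO low control, extra-enzyme high control · Technique – 405 nm absorbance of p-nitroaniline, reads at 0 and 120 min · Doses – 8.5 µM nominal · Measure – % activation between DMSO and enzyme-spiked controls · Also added – Ac-DEVD-pNA chromogenic peptide substrate · Schedule – 1 h compound preincubation, 2 h substrate hydrolysis at 25 °C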
PLC-beta3 inh: human PLC-beta3 inhibitors, primary screen, biochemical, fluorescence | Purified PLC-beta3, fluorogenic substrate | inhibition, % at 12.2 µM | hit rate 0.18% among 370,000; in the data active means inhibition above about 11%;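 further: 0% = median of compound wells on plate and 100% = full blocker control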
Arr AP2 block: inhibitors of beta-arrestin/AP2 binding, primary screen, biochemical, GPCR trafficking, flow cytometry | FITC-arrestin peptide / GST-AP2 beads; AP2 beta2 appendage carries R879A mutation | inhibition, % at 10 µM | hit rate 0.31% among 340,000;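 active means inhibition above a set limit, near 3 SD of compounds lacking own fluorescence, cut at about 54% in these data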;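 further: plate controls were DMSO wells for no effect and 5 µM unlabelled arrestin peptide for full effect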
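Material – GST-tagged AP2 beta2-adaptin appendage (R879A) on 4 µm glutathione beads · Probe or stimulus – fluorescein-tagged arrestin peptide at 50 nM final · Timing – 12 min plus 1 h, RT · Detection – bead flow cytometry, FITC channel · Read-out basis – inhibition as reduced fluorescein signal on beads, percent · Medium – PBS plus Tween 20 (0.05%) and BSA (0.1%)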
HGIII-sPLA2 inh: human group III sPLA2 inhibitors, primary screen, biochemical, QFRET, BODIPY PC-A2 liposome substrate; hit rate 0.56% among 370,000; QFRET BODIPY PC-A2 liposome hydrolysis, fluorescence; inhibition, % at 12.2 µM; AID 743126, 2013;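 active means inhibition above mean plus 3 SD of compounds lying within the high and low control bounds, cut at about 19% in these data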;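 further: 0% = median of test compound wells and 100% = no enzyme DMSO wells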
Arr-AP2 CP1: inhibitors of arrestin peptide binding to AP2, confirmation, biochemical, cherry pick 1, flow cytometry beads | AID 504908, 2011 | inhibition, % at 10 µM | hit rate 2% among 1,300 | shares compounds with Arr AP2 block | GST-AP2 beads, FITC arrestin peptide binding; GST-fused beta2-adaptin appendage, R879A mutant;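 active means inhibition above a set limit, roughly 3 SD of non-fluorescent compound noise, cut at about 38% in these data; inactive means inhibition at or below that limit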;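 further: loss of bead fluorescence from 50 nM FITC arrestin peptide bound to appendage; 0% = negative control wells and 100% = excess unlabelled arrestin peptide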
Target sequence (P63010 whole entry, looked up, the tested form may be a part, one chain of several): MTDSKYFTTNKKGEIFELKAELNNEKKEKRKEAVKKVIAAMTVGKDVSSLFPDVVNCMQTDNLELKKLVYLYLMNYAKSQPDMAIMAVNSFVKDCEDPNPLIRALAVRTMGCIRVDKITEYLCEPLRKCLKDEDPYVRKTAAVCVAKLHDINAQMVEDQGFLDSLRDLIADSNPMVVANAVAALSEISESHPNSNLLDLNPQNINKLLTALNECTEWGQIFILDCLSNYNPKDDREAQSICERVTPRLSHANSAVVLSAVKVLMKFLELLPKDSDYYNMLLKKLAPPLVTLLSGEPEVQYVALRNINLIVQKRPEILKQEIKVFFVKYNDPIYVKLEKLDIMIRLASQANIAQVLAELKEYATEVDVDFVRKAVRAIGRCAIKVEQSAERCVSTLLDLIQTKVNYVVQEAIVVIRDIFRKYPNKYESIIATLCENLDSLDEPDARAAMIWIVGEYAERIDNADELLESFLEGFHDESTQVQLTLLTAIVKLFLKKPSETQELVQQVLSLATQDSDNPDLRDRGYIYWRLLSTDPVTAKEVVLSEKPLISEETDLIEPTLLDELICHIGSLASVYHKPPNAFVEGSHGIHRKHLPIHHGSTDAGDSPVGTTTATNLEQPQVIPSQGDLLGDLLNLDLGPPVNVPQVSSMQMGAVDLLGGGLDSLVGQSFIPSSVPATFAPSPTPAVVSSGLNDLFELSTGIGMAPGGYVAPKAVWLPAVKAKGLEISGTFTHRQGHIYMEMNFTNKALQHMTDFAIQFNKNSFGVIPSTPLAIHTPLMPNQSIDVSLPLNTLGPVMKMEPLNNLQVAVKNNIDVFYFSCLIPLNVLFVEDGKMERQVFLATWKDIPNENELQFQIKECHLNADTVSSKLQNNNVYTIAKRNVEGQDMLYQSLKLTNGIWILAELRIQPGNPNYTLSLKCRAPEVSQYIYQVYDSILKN
GST-FITC bead: GST-fluorescein capture on glutathione beads, confirmation, artefact control for arrestin-AP2 inhibitor project, biochemical, cherry pick 1, flow cytometry | shares compounds with Arr AP2 block | GST-fluorescein binding to GSH beads, fluorescence, counter-screen | inhibition, % at 10 µM | hit rate 2% among 1,300 | AID 588338, 2011;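 active means inhibition above 50%, about 3 SD of the inhibition seen with non-fluorescent compounds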;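 further: fluorescein maleimide labelled GST captured on 4 micron glutathione beads; higher means more loss of bead fluorescence from quenching or blocked binding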
The depositor's hits bear a star; · = no result shown. Compounds with a hit are over-represented: about 1.9% of the library has one in this group of screens.

SMILES	PLCg1 inh	proCasp7 act	proCasp3 act	PLC-beta3 inh	Arr AP2 block	HGIII-sPLA2 inh	Arr-AP2 CP1	GST-FITC bead
Cc1ccc(C(=O)N/C(=C\c2ccco2)C(=O)NCCN2CCOCC2)cc1C	-5.9	0.4	3.2	-10.8	55.5*	-5.6	-4.6	0.7
COC(=O)C[C@@H]1CC[C@@H]2[C@@H](COc3ccc(NC(=O)Nc4cccc(Cl)c4)cc3C(=O)N2C)O1	1.6	·	·	0.4	·	-22.3	·	·
COC(=O)c1cccc(Cn2c(Cl)c(/C=N/NC(=O)c3ccco3)sc2=O)c1	-1.6	-2.3	4.2	-15.4	56.6*	-1.1	-8.1	6.8
Cc1ccc(CN2C(=O)CCC2C(=O)NCCCN2CCCC(C)C2)cc1 (stereo not drawn)	5.3	-3.4	-2.9	1.2	1.7	3.1	-11.2	-8.5
O=C(CN1C(=O)CS/C1=C\c1nc(-c2ccc(Cl)cc2)cs1)Nc1cccnc1Cl	-3.1	-8.0	-1.6	-2.1	60.8*	1.8	8.7	1.8
COc1ccc(N2CCN(C(CNS(=O)(=O)c3cc(F)ccc3F)c3cccnc3)CC2)cc1 (stereo not drawn)	-0.4	4.2	7.3	4.3	84.2*	-7.6	16.4	-11.4
COc1ccc(C)cc1S(=O)(=O)NCC(c1ccc2c(c1)OCO2)N1CCOCC1 (stereo not drawn)	0.4	10.3	-3.5	0.0	-2.1	0.1	·	·
CC(COc1ccc(S(C)(=O)=O)cc1)CN1CCC(C(O)(c2ccccc2)c2ccccc2)CC1 (stereo not drawn)	0.2	·	·	0.8	·	-27.1	·	·
O=C(Nc1ccc(F)cc1)c1ccc2c(c1)S(=O)(=O)N=C1CCCCCN12	-0.1	14.2	-4.2	-5.5	-4.3	-4.3	·	·
COc1cc(NC(=O)C(C)Oc2ccccc2)c(C(=O)O)cc1OC (stereo not drawn)	-5.5	5.0	3.8	-1.4	-0.7	-2.0	-5.7	-4.6
CNC(=S)N1CCN(c2c(F)cc3c(=O)c(C(=O)O)cn(C4CC4)c3c2OC)CC1C (stereo not drawn)	-41.8	4.1	1.0	-55.0	68.2*	4.5	-3.0	-9.5
CN(Cc1ccccc1)C(=O)OCc1cn(Cc2ccc(C(F)(F)F)cc2)nn1	-0.4	·	·	0.0	·	-10.5	·	·
O=C(NCC1CCN(C(=O)C(=O)c2cccs2)CC1)c1ccc2c(c1)CCO2	-1.7	·	·	-1.6	·	17.5	·	·
O=C(O)c1cccc(N2C(=O)c3cc([N+](=O)[O-])cc4cc([N+](=O)[O-])cc(c34)C2=O)c1	-3.2	-8.2	5.6	-11.6	-16.0	4.9	·	·
O=C(NC(=S)N1CCc2ccccc21)c1ccc(Br)o1	-6.2	-15.3	-9.6	-9.7	13.3	14.4	·	·
O=C(Nc1ccc(Br)cc1)Nc1cnccn1	-1.3	·	·	-4.8	14.7	-0.9	-5.3	·
COc1ccc(-c2nnc(SC(C)C(=O)Nc3nccs3)n2-c2ccccc2)cc1OC (stereo not drawn)	0.5	2.7	5.7	0.8	-3.0	-5.1	·	·
Cc1ccc(CN2CCCCC(NC(=O)Nc3ccccc3-c3ccccc3)C2=O)cc1 (stereo not drawn)	9.5	·	·	6.4	·	7.4	·	·
N#Cc1cccc(NC(=O)OC2CCC23CCC(c2ccccc2)CC3)c1 (stereo not drawn)	1.0	·	·	4.6	·	-6.4	·	·
COc1ccc(OC)c(CN2CCN(C(=O)CNC(=O)c3ccc(C(C)(C)C)cc3)CC2)c1	-4.1	0.5	-1.9	-11.4	-11.9	-11.6	·	·
CCOC(=O)c1c(-c2cccs2)csc1NC(=O)COC(=O)c1c(C)noc1C	-1.3	8.5	-4.6	-1.1	55.2*	-0.9	3.2	5.1
COc1ccccc1NC(=O)Nc1cnccn1	-0.6	12.9	3.2	6.4	16.7	-3.2	23.0	-1.4
O=C(COc1coc(CN2CCc3ccccc3C2)cc1=O)Nc1ccccc1F	-13.6	11.5	9.7	-13.3	65.3*	-17.1	-10.0	10.1
Cn1c2ccccc2c(=O)c2c(=O)n(Cc3ccco3)c(-c3ccc(C(C)(C)C)cc3)nc21	·	1.3	-1.0	·	·	·	·	·
C/C(=N\NC(=S)NC(C)C)c1ccccc1	-1.7	-7.9	11.2	0.2	27.2	10.9	·	·
SMILES	PLCg1 inh	proCasp7 act	proCasp3 act	PLC-beta3 inh	Arr AP2 block	HGIII-sPLA2 inh	Arr-AP2 CP1	GST-FITC bead
COc1cc(C(=O)O)nc2ccccc12	0.7	-1.1	7.0	0.8	56.4*	0.8	-10.3	-2.2
CC(C)C(=O)OCC(=O)Nc1ccc(N=Nc2ccccc2)cc1	6.1	1.6	-3.8	5.8	55.9*	-7.2	-4.4	-4.2
Cn1c(SCC2CCCO2)nnc1-c1ccc([N+](=O)[O-])cc1 (stereo not drawn)	2.1	1.4	-5.6	-1.9	-17.8	7.8	·	·
O=C(CSc1cc(Cl)ccc1Cl)Nc1ccc(N2CCOCC2)cc1	0.3	6.8	-8.3	-8.8	6.0	10.5	·	·
Cc1ccc(CN(C(=O)c2ccccc2[N+](=O)[O-])C2CCS(=O)(=O)C2)o1 (stereo not drawn)	-0.6	10.0	0.9	-9.6	34.2	7.9	·	·
CCOc1ccccc1CN1CCN(Cc2cn(C)nc2-c2ccccc2)CC1CCO (stereo not drawn)	-1.3	4.0	3.8	-5.7	54.0*	-10.8	7.2	5.3
Cc1ccc(NS(=O)(=O)c2cccc(C(=O)N3CCCC(C)C3)c2)cc1 (stereo not drawn)	1.0	-2.8	-6.3	-1.1	58.0*	-10.3	23.6	3.7
CC(=O)N(c1ccc(C(C)C)cc1)C1C=CS(=O)(=O)C1 (stereo not drawn)	1.8	-2.8	3.1	1.1	-0.5	8.4	·	·
Cc1nc(C)c(C(=O)O)c(-c2cccs2)c1C(=O)O	2.0	0.8	-2.4	0.1	74.3*	-3.6	-8.5	-3.4
CC(C)(C)C1CCC(=NNC(=S)Nc2cccnc2)CC1 (stereo not drawn)	2.8	-7.4	3.2	-1.0	-7.1	-0.3	·	·
O=S(=O)(Nc1cccc(S(=O)(=O)N2CCOCC2)c1)c1ccc2c(c1)OCCO2	-0.7	8.2	-1.3	-2.8	-2.5	-6.8	·	·
Cc1ccccc1C(=O)Nc1cccc(NC(=S)NC(=O)c2cccs2)c1	0.6	-1.7	-15.3	4.1	14.4	5.1	·	·
Cc1ccc(CN(C(=O)c2ccccc2C)C2CCS(=O)(=O)C2)o1 (stereo not drawn)	-1.8	-3.0	7.9	-6.9	56.1*	4.6	3.5	6.9
CC(C)C[C@@H](CN1CCC[C@H]1CN1C(=O)C(=O)NC[C@@H]1Cc1ccccc1)N1C[C@H](Cc2ccc(O)cc2)N(CC2CCCCCC2)C(=O)C1=O	-1.2	·	·	3.6	·	-22.4	·	·
Cc1ccc2nc(SCC(=O)Nc3ccc(Br)cc3)nc(=O)n2c1	4.5	0.1	3.5	2.4	55.8*	2.6	-10.0	-0.7
